The first assay deals with T1, Adrenergic receptor alpha-2 (Rattus norvegicus, UniProt P22086+P19328+P22909).
T1 sequence (P22086 whole entry): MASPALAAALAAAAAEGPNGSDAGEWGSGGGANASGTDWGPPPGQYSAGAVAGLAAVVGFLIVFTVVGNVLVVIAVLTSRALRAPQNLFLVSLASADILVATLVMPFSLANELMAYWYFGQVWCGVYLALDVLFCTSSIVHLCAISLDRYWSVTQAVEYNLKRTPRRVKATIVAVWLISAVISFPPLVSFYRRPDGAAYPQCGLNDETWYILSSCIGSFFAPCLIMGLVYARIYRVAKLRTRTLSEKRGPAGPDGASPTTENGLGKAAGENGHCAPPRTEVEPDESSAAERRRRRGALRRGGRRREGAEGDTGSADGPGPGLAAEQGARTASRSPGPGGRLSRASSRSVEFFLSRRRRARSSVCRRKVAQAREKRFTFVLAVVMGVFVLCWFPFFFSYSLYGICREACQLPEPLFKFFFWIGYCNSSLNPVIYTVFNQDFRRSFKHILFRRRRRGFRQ
T1 sequence (P19328 whole entry): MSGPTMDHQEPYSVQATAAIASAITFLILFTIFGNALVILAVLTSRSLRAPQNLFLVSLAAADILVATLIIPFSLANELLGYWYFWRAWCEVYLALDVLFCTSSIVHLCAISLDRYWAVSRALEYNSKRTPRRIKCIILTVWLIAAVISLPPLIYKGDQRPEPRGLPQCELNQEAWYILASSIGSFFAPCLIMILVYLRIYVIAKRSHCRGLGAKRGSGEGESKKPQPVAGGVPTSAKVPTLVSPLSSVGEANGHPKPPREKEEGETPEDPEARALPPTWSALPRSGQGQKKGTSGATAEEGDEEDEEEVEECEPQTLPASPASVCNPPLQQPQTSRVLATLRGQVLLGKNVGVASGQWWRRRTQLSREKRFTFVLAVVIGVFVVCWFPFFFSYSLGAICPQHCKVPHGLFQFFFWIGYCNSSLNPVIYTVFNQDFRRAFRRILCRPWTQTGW
T1 sequence (P22909 whole entry): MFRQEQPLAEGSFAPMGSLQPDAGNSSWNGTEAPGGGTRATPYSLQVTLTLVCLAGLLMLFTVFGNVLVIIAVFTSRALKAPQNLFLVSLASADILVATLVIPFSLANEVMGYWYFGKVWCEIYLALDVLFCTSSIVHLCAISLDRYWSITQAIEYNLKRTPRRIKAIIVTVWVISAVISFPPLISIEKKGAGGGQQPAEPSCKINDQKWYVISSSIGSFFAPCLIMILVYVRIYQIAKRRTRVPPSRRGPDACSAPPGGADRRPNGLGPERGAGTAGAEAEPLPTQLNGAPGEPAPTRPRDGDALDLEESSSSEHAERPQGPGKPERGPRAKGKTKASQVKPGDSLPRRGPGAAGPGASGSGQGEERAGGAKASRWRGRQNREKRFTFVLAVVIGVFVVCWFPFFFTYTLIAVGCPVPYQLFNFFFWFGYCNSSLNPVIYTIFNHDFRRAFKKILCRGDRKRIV
Put plainly: Binding affinity against alpha 2 adrenergic receptor in rat cortex using [3H]clonidine as radioligand. The assay is classed as tissue-based.
In general, Ki refers to the dissociation constant of the complex between target and ligand, obtained from inhibition or displacement. In turn, `O=[N+]([O-])c1ccc2c(c1)CNC(CCCO)C2` (centres undefined) gave an inhibitory constant (Ki) of 59 µM.
The same measure, in the same setting: the result for `O=[N+]([O-])c1ccc2c(c1)CNC(CCO)C2` (centres undefined) reads 46 µM; that for `OCCCC1Cc2ccc(Br)cc2CN1` (centres undefined), 4.8 µM; that for `OCCC1Cc2ccc(Br)cc2CN1` (centres undefined), 1.3 µM.
For `OCC1Cc2ccc(Br)cc2CN1` (centres undefined), the inhibition constant (Ki) was 1 µM.

A further assay deals with T2, Alpha-2A adrenergic receptor (Homo sapiens, UniProt P08913).
T2 sequence (P08913 whole entry): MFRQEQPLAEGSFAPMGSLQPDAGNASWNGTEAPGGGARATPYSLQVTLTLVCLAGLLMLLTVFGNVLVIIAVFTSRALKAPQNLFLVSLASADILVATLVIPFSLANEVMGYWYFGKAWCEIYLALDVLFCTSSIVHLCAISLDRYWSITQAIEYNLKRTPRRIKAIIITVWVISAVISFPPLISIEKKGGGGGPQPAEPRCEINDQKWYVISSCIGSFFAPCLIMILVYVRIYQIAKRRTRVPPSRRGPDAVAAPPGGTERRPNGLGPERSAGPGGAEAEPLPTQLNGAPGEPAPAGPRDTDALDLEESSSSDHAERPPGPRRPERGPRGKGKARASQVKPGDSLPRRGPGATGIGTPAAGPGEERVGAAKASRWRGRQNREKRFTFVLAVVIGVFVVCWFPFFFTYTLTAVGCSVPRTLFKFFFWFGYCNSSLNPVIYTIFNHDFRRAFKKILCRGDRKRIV
Nature of the assay: Binding affinity against human alpha 2A adrenergic receptor in CHO cells using [3H]RX-821002 as radioligand. The assay is classed as cell-based. Summed up: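 Membranes from CHO cells stably transfected with human α2A-adrenoceptor; [³H]RX821002 at 0.2 nM as radioligand; nonspecific binding defined with (−)-norepinephrine; displacement of radioligand measured.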
The pKi is −log10 of the Ki, conventionally taken in molar units. Higher therefore signals a low Ki. Take `O=[N+]([O-])c1ccc2c(c1)CNC(C(F)(F)F)C2` (centres undefined): the pKi is 3.4.
The same measure, in the same setting: the result for `FC(F)(F)C1Cc2ccc(Br)cc2CN1` (centres undefined) reads 4.35; that for `O=[N+]([O-])c1ccc2c(c1)CNC(C(F)F)C2` (centres undefined), 3.6.
On to `NS(=O)(=O)c1ccc2c(c1)CNCC2`, for which the pKi turned out to be 3.4.
Still for that read-out and setting: the result for `O=[N+]([O-])c1ccc2c(c1)CNCC2` reads 3.2; that for `Clc1ccc2c(c1Cl)CNCC2`, 6.52; that for `O=[N+]([O-])c1ccc2c(c1)CNC(CO)C2` (centres undefined), 3.9.
For `CC1Cc2ccc([N+](=O)[O-])cc2CN1` (centres undefined), the pKi is 4.84.
On the same count and under the same terms, the result for `O=[N+]([O-])c1ccc2c(c1)CNC(CF)C2` (centres undefined) reads 3.2.
